Molecules are shown by their SMILES.

A short description of the first test: Inhibition of recombinant Mycobacterium tuberculosis TMPK using dTMP as substrate measured after 1 min in presence of ATP/pyruvate kinase/lactate dehydrogenase/nucleoside diphosphate kinase by coupled spectrophotometric assay. In outline: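 Medium: 50 mM Tris-HCl pH 7.4, 50 mM KCl, 2 mM MgCl2, 0.2 mM NADH, 1 mM phosphoenolpyruvate, and 2 units each of LDH, pyruvate kinase and NDP kinase. ATP fixed at 0.5 mM and dTMP at 0.05 mM. Analogues varied from 0.01 to 1 mM. Result reported as Ki.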
As usually defined, the Ki is the dissociation constant of the complex between target and ligand, obtained from inhibition or displacement. Take `Nc1nc(=O)n([C@H]2C[C@H](O)[C@@H](CO)O2)cc1Br`: the Ki is 5 µM.

`Cc1cn([C@H]2CCN(Cc3cccc(Oc4ccccc4)c3)C2)c(=O)[nH]c1=O`: the inhibitory constant (Ki) was 7.8 µM.

As to `Cc1cn([C@@H]2CCCN(Cc3ccc(Oc4ccccc4)cc3)C2)c(=O)[nH]c1=O`, the Ki is 138 µM.

For the compound `Cc1cn([C@@H]2CCN(Cc3cccc(Oc4ccccc4)c3)C2)c(=O)[nH]c1=O`, the Ki was 8.2 µM.

On to `Cc1cn([C@H]2CCCN(Cc3ccc(Oc4ccccc4)cc3)C2)c(=O)[nH]c1=O`, for which the Ki came out at 21.5 µM.

Take `Cc1cn(CC2CCN(Cc3cccc(Oc4ccccc4)c3)C2)c(=O)[nH]c1=O` (racemic): the Ki was 111 µM.

Turning to `Cc1cn(CC2CCN(Cc3ccc(Oc4ccccc4)cc3)C2)c(=O)[nH]c1=O` (racemic), the inhibition constant (Ki) is 267 µM.

Consider `Cc1cn(C2CCCN(Cc3ccc(Oc4ccccc4)cc3)C2)c(=O)[nH]c1=O` (racemic), for which the Ki is 22.3 µM.

As for `Cc1cn(C2CCCN(C(=O)c3ccc(Oc4ccccc4)cc3)C2)c(=O)[nH]c1=O` (racemic), the Ki was determined as 14.4 µM.

For `Cc1cn(CC2CCCN(Cc3cccc(Oc4ccccc4)c3)C2)c(=O)[nH]c1=O` (racemic), the inhibitory constant (Ki) came out at 186 µM.

With `Cc1cn(C2CCCN(C(=O)c3cccc(Oc4ccccc4)c3)C2)c(=O)[nH]c1=O` (racemic), the inhibition constant (Ki) is 2.1 µM.

Another test can be described thus: Inhibition of recombinant Mycobacterium tuberculosis TMPK expressed in Escherichia coli using dTMP as substrate in presence of ATP/pyruvate kinase/lactate dehydrogenase/nucleoside diphosphate kinase by coupled spectrophotometric assay. Put shortly: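 Coupled assay read at 334 nm. Medium: 50 mM Tris-HCl pH 7.4, 50 mM KCl, 2 mM MgCl2, 0.2 mM NADH, 1 mM phosphoenolpyruvate, and 2 units each of LDH, pyruvate kinase and NDP kinase. ATP fixed at 0.5 mM and dTMP at 0.05 mM. Analogues varied from 0.01 to 1 mM. Result reported as Ki.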
In the case of `Cc1cn(C/C=C\CN2c3cccc4cccc(c34)S2(=O)=O)c(=O)[nH]c1=O`, the inhibitory constant (Ki) turned out to be 0.27 µM.

For the origin of these results see ChEMBL document CHEMBL3861990, “Elaboration of a proprietary thymidylate kinase inhibitor motif towards anti-tuberculosis agents” (Bioorg Med Chem, 2016).
